From ChEMBL document CHEMBL1149457, “Effects of amino acid chirality and the chemical linker on the cell permeation characteristics of cyclic prodrugs of opioid peptides” (J Med Chem, 2006) come the findings set out here.

Each structure is given as a SMILES string.

What all share (format): ADME, cell-based
Common to all, as to conditions: human

In data set [1] the test system is Caco-2. Briefly: Ratio of permeability from basolateral to apical over apical to basolateral side of the Caco-2 cell membrane in presence of 10 uM GF 120918. In short, it runs like this:
(§1)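 Caco-2 monolayers (passages 30-39) were grown 21-28 days on polyester Transwell membranes, with batch integrity checked by [14C]-mannitol flux. Bidirectional transport (n = 3) was run at 37 °C with shaking, using peptide at 20 µM final in HBSS pH 7.4 with 0.4% DMSO and inhibitor in HBSS. Sampling continued up to 160 min, with LC-MS-MS quantitation. Papp BL-to-AP/AP-to-BL ratio.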

The test system of data set [2] is Caco-2. Description: Ratio of permeability from basolateral to apical over apical to basolateral side of the Caco-2 cell membrane in presence of 20 uM cyclosporin A. In short, it runs like this:
as §1
In general terms: Passage across Caco-2 layers is used to estimate intestinal permeability.

The test system of data set [3] is Caco-2. Briefly: Ratio of permeability from basolateral to apical over apical to basolateral side of the Caco-2 cell membrane in presence of 50 uM MK 571. In short, it runs like this:
as §1

For data set [4], the system named is Caco-2. Briefly: Ratio of permeability from basolateral to apical over apical to basolateral side of the Caco-2 cell membrane in presence of 2 uM GF 120918. In short, it runs like this:
as §1

For `CC(C)C[C@@H]1NC(=O)[C@H](Cc2ccccc2)NC(=O)CNC(=O)[C@H](C)NC(=O)[C@H](Cc2ccc(O)cc2)NC(=O)/C=C\c2ccccc2OCOC1=O`, the Ratio with Caco-2 [1] came to 1.9; in the data set with Caco-2 [2], 12.

`CC(=O)N[C@@H](Cc1ccc(O)cc1)C(=O)N[C@@H](C)C(=O)NCC(=O)N[C@@H](Cc1ccccc1)C(=O)N[C@H](CC(C)C)C(N)=O`: the Ratio is 1 in the data set with Caco-2 [1], 3.8 in the data set on Caco-2 [3] and 1.2 in the data set with Caco-2 [2].

Regarding `CC(=O)N[C@@H](Cc1ccc(O)cc1)C(=O)N[C@H](C)C(=O)NCC(=O)N[C@@H](Cc1ccccc1)C(=O)N[C@@H](CC(C)C)C(N)=O`, the Ratio in the data set on Caco-2 [1] came out at 1.1; in the data set with Caco-2 [3], 1.1; in the data set with Caco-2 [2], 2.4.

`CC(C)C[C@H]1NC(=O)[C@H](Cc2ccccc2)NC(=O)CNC(=O)[C@H](C)NC(=O)[C@H](Cc2ccc(O)cc2)NC(=O)/C=C\c2ccccc2OCOC1=O`: the Ratio in the data set with Caco-2 [4] is on record as 5.4; in the data set with Caco-2 [1] it was 2.1; with Caco-2 [2], 6.1.

For the compound `CC(C)C[C@H]1NC(=O)[C@H](Cc2ccccc2)NC(=O)CNC(=O)[C@@H](C)NC(=O)[C@H](Cc2ccc(O)cc2)NC(=O)/C=C\c2ccccc2OCOC1=O`, the Ratio in the data set on Caco-2 [4] amounted to 13; in the data set with Caco-2 [1], 2.8; with Caco-2 [3], 4.9.

On to `CC(C)C[C@@H]1NC(=O)[C@H](Cc2ccccc2)NC(=O)CNC(=O)[C@@H](C)NC(=O)[C@H](Cc2ccc(O)cc2)NC(=O)/C=C\c2ccccc2OCOC1=O`, for which the Ratio with Caco-2 [4] turned out to be 5; with Caco-2 [1], 2.3; in the data set with Caco-2 [3], 2.8; with Caco-2 [2] it was 14.
